18 molecules from ChEMBL document CHEMBL1687874, “Anti-tubercular agents. Part 6: synthesis and antimycobacterial activity of novel arylsulfonamido conjugated oxazolidinones” (Eur J Med Chem, 2011) can be followed below.

≈ marks a conversion by molar mass, not a printed value.

Assay [1] has as its system Mycobacterium tuberculosis. Put plainly: Antimycobacterial activity against Mycobacterium tuberculosis H37Rv after 3 to 4 weeks by microplate alamar blue assay. Format: functional. On the technique in general: Resazurin is reduced to fluorescent resorufin, in cell work by metabolically active cells.
Assay [2] is described as follows: Selectivity index, ratio of IC50 for human HFF cells to MIC for Mycobacterium tuberculosis H37Rv. Format: functional. A digest of the protocol: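 SI computed as IC50 on HFF cells (24 h MTT) divided by MIC against M. tuberculosis H37Rv (3–4 week microdilution, […]).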
The subject of the next assay is HFF. Put plainly: Cytotoxicity against human HFF cells after 24 hrs by MTT assay. It counts as cell-based. A digest of the protocol: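 Human foreskin fibroblasts in DMEM with 10% FCS exposed to test material for 24 h at 37 °C in CO2 incubator. MTT then added, 3 h further at 37 °C. Formazan read at 565 nm; percent cytotoxicity relative to untreated cells, reported as IC50.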
(In general: Tetrazolium dyes change colour on reduction, which living cells bring about.)

On to `CN1C(NC[C@H]2CN(c3ccc(N4CCOCC4)c(F)c3)C(=O)O2)=NS(=O)(=O)c2ccccc21`, for which the MIC (usually the lowest concentration found to suppress growth) in assay [1] is more than 6.25 µg/mL.

Consider `CCN1C(NC[C@H]2CN(c3ccc(N4CCOCC4)c(F)c3)C(=O)O2)=NS(=O)(=O)c2ccccc21`, for which the minimum inhibitory concentration (MIC) in assay [1] was more than 6.25 µg/mL.

On to `O=C1O[C@@H](CNC2=NS(=O)(=O)c3ccccc3N2c2ccccc2)CN1c1ccc(N2CCOCC2)c(F)c1`, for which, in assay [1], the minimal inhibitory concentration (MIC) is more than 6.25 µg/mL.

As for `CN1C(NC[C@H]2CN(c3ccc(N4CCSCC4)c(F)c3)C(=O)O2)=NS(=O)(=O)c2ccccc21`, the MIC in assay [1] is more than 6.25 µg/mL.

`CCN1C(NC[C@H]2CN(c3ccc(N4CCSCC4)c(F)c3)C(=O)O2)=NS(=O)(=O)c2ccccc21`: the minimum inhibitory concentration (MIC) in assay [1] is more than 6.25 µg/mL.

As to `O=C1O[C@@H](CNC2=NS(=O)(=O)c3ccccc3N2c2ccccc2)CN1c1ccc(N2CCSCC2)c(F)c1`, the MIC in assay [1] is more than 6.25 µg/mL.

In assay [1], `O=C1O[C@@H](CNS(=O)(=O)c2ccccc2)CN1c1ccc(N2CCOCC2)c(F)c1` registered an MIC of more than 6.25 µg/mL.

`O=C1O[C@@H](CNS(=O)(=O)c2ccc(Cl)cc2)CN1c1ccc(N2CCOCC2)c(F)c1`: in assay [1], the minimum inhibitory concentration (MIC) is more than 6.25 µg/mL.

On to `O=C1O[C@@H](CNS(=O)(=O)c2ccc(F)cc2)CN1c1ccc(N2CCOCC2)c(F)c1`, for which the “Selectivity Index” value in assay [2] was more than 100. For the same molecule, the IC50 (commonly the concentration that inhibits the measured activity by half) in the assay with HFF was more than 100 µM. This molecule showed an MIC in assay [1] of 1 µg/mL (≈ 2.21 µM).

Regarding `Cc1ccc(S(=O)(=O)NC[C@H]2CN(c3ccc(N4CCOCC4)c(F)c3)C(=O)O2)cc1`, the minimum inhibitory concentration (MIC) in assay [1] was more than 6.25 µg/mL.

In the case of `CC(=O)NC[C@H]1CN(c2ccc(N3CCN(C4=NS(=O)(=O)c5ccccc5N4C)CC3)c(F)c2)C(=O)O1`, the “Selectivity Index” value in assay [2] is given as more than 100. The same molecule yielded an IC50 in the assay on HFF of more than 100 µM. This molecule returned a minimum inhibitory concentration (MIC) in assay [1] of 1 µg/mL (≈ 1.88 µM).

For `CCN1C(N2CCN(c3ccc(N4C[C@H](CNC(C)=O)OC4=O)cc3F)CC2)=NS(=O)(=O)c2ccccc21`, in assay [2], the “Selectivity Index” value is reported as more than 50. Further, the 50% inhibitory concentration (IC50) with HFF is more than 50 µM. Besides, in assay [1], the MIC was found to be 1 µg/mL (≈ 1.84 µM).

`CC(=O)NC[C@H]1CN(c2ccc(N3CCN(C4=NS(=O)(=O)c5ccccc5N4c4ccccc4)CC3)c(F)c2)C(=O)O1`: the “Selectivity Index” value in assay [2] is on record as more than 8. This molecule had a half-maximal inhibitory concentration (IC50) with HFF of more than 50 µM. Further, it took 6.25 µg/mL (≈ 10.5 µM) to inhibit growth in assay [1] (MIC).

Take `CN1C(NC[C@H]2CN(c3ccc(N4CCN(C(=O)/C=C/c5ccc(-c6ccc(Cl)cc6)o5)CC4)c(F)c3)C(=O)O2)=NS(=O)(=O)c2ccccc21`: the MIC in assay [1] was more than 6.25 µg/mL.

`CCN1C(NC[C@H]2CN(c3ccc(N4CCN(C(=O)/C=C/c5ccc(-c6ccc(Cl)cc6)o5)CC4)c(F)c3)C(=O)O2)=NS(=O)(=O)c2ccccc21`: the minimum inhibitory concentration (MIC) in assay [1] was more than 6.25 µg/mL.

For `O=C(/C=C/c1ccc(-c2ccc(Cl)cc2)o1)N1CCN(c2ccc(N3C[C@H](CNC4=NS(=O)(=O)c5ccccc5N4c4ccccc4)OC3=O)cc2F)CC1`, in assay [1], the MIC was more than 6.25 µg/mL.

`CC(=O)NC[C@H]1CN(c2ccc(N3CCOCC3)c(F)c2)C(=O)O1` [LINEZOLID] displayed an MIC in assay [1] of 2 µg/mL (≈ 5.93 µM).

In assay [1], `CO[C@H]1/C=C/O[C@@]2(C)Oc3c(C)c(O)c4c(O)c(c(/C=N/N5CCN(C)CC5)c(O)c4c3C2=O)NC(=O)/C(C)=C\C=C\[C@H](C)[C@H](O)[C@@H](C)[C@@H](O)[C@@H](C)[C@H](OC(C)=O)[C@@H]1C` [RIFAMPIN] showed an MIC of 0.12 µg/mL (≈ 0.146 µM).
